Experimental data as given in ChEMBL document CHEMBL4513216, “Probing the Open Global Health Chemical Diversity Library for Multistage-Active Starting Points for Next-Generation Antimalarials” (ACS Infect Dis, 2020).

Test: Toxicity liver stage against HepG2, at 10uM
Format: cell-based
Set-up: test concentration 10 uM, cell line HepG2-A16-CD81EGFP
Conditions: human, HepG2-A16-CD81EGFP cells; read-out: INHIBITION
Method in brief: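 Uninfected HepG2-A16-CD81EGFP cells, 3 × 10^3 per well, 1536-well, plated on prespotted compound at 10 μM final, parasite-free screening media added to match infected plates; puromycin 10 μM positive, DMSO 0.5% negative; run in parallel with 48 h PbLuc assay at 37 °C, 5% CO2; viability by CellTiter-Glo luminescence, normalized to controls.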

SMILES | cytotoxicity at 10 µM [%]
CC(C)=CCn1ncc(N2CCCCC2)cc1=O | -9.48
CCS(=O)(=O)N1CCc2c(CN(C)Cc3ccco3)cncc2C1 | -4.85
CN(Cc1ccsc1)C(=O)c1ccc(C2CCCO2)s1 (configuration not stated) | 7.9
CCN1CCC2(CC1)CC(NCc1ccncc1)c1ccccc1O2 (configuration not stated) | 0.254
CCOCC(=O)Nc1cc(-n2nnnc2C2CC2)ccc1F | -4.28
CNC(=O)CCN1CCCC1c1ccccc1Br (configuration not stated) | 15.3
Cn1cnnc1S(=O)(=O)C1CCN(S(=O)(=O)c2ccc(Cl)s2)CC1 | -4.72
COc1cn(CC(=O)N2CCN(c3ccc(F)cc3)CC2)c(C)cc1=O | 2.29
O=C(NCCO)Nc1cnc2cc(Cl)ccc2c1O | -30.2
Cc1c(C(=O)NC2=NCCS2)cnn1-c1ccc(Br)cc1 | -0.647
CC1c2ncc(CN3CCN(C)CC3)n2CCN1CC1CC1 (configuration not stated) | -20.3
Cc1nc(CN2CCCC2C(=O)OCc2ccccc2)oc1C (configuration not stated) | -1.86
CCc1ccc(C(=O)N2CCC(O)(CN3CCOCC3)C(C)(C)C2)[nH]1 (configuration not stated) | 0.542
CCN1CCC(CNS(=O)(=O)N2CCc3ccccc3C2)C1 (configuration not stated) | -15.4
Cc1c(F)cc(C(=O)NCC(F)(F)F)cc1NCC(=O)N(C)C | 10.2
Cc1cc2c(=O)n3c(nc2s1)CCN(C(=O)c1ccn(C)n1)CC3 | -9.68
c1ccc(CN2CCC(NCCSc3cnn[nH]3)C2)cc1 (configuration not stated) | 1.12
Cc1c(C(=O)N2C[C@@H](CN(C)CCO)[C@@H](CO)C2)sc2ccccc12 | -11
CN(CCN(C)S(=O)(=O)CC1CCOCC1)c1ccccc1 | -9.65
CCc1ccc(C2COCCN2C(=O)NCc2cccc(C#N)c2)o1 (configuration not stated) | -0.838
Cc1nn(C)c2cn(C(C)C(=O)NCc3ccncc3)nc12 (configuration not stated) | 1.91
O=c1[nH]nc(CNCc2ccc(OC34CCCN(CC3)C4)cc2)[nH]1 (configuration not stated) | -2.83
O=C(CNC(=O)C1CC1)Nc1c(F)cccc1Oc1ccccc1 | 0.99

SMILES | cytotoxicity at 10 µM [%]
CN(CC1Cc2ccccc2CN1C)C(=O)CSc1ccccn1 (configuration not stated) | -1.32
Cc1cccc(S(=O)(=O)NCC(C)N2CCN(C)CC2)c1Cl (configuration not stated) | -4.52
Cc1cc(CN2CCc3c(CNc4ncccn4)cncc3C2)oc1C | -82.6
Cc1ccc(OC2(C(=O)O)CCN(C(=O)c3ccccc3F)CC2)cn1 | 2.75
Cc1cccc(CN2C[C@@H]3COC[C@]3(COc3ccc(C#N)cn3)C2)n1 | -21.2
CC(C)C1CC(=O)Nc2c1cnn2Cc1ccco1 (configuration not stated) | 1.27
CC(C)c1noc(Cn2ncn3cccc3c2=O)n1 | -4.1
Cc1cc(C)n2c(CNCc3ccc(OC(F)F)cc3)cnc2n1 | -145
COc1c(C2CCCN2CC(=O)Nc2cc(C)nn2C)c(C)nn1C (configuration not stated) | 3.72
CN(C)CCNC(=O)c1ccc(S(=O)(=O)N[C@@H]2CCNC2)cc1 | -49.2
CC(=O)N1CCC2(CC1)COCCN2Cc1ccc(F)cc1 | 5.69
Cc1cc(C(=O)N2C[C@@H](CN3CCOCC3)C[C@H](CO)C2)nc(C)n1 | 3.63
Cc1cc(NC(=O)CN2CCn3c(nnc3C(C)C)C2)n(C)n1 | -5.39
CC(=O)NCCCSC1CCCN(c2ccccc2Cl)C1=O (configuration not stated) | -0.5
O=C(c1nc2c(s1)CCCN2CC1CC1)N1CCOCC1 | 11.2
COCCN(Cc1cccc(C#N)c1)Cc1nc(C)no1 | 1.18
Cc1cccc(CNC(=O)CC2CCN(C(=O)C(C)C)CC2)n1 | 7.45
CO[C@@H]1CN(c2ccccc2)S(=O)(=O)[C@@]12CCN(C)C2 | 3.33
c1cc2c(cc1CN1CCN(Cc3noc(C4CC4)n3)CC1)OCO2 | 15.8
CC(=O)N[C@@H]1CN(C2CCN(c3cccc(Cl)c3)CC2)C[C@H]1C(C)C | 1.6
O=C(c1ccsc1)N1CCO[C@@H]2CN(Cc3nccs3)C[C@@H]2C1 | -108
CC(Cc1ccc2c(c1)OCO2)c1cn(CCN2CCCC2)nn1 (configuration not stated) | 7.09
C[C@@H]1CN(c2ccc(C#N)cn2)CC[C@@]1(O)C1CCOCC1 | -1.5

SMILES | cytotoxicity at 10 µM [%]
Cc1noc(C)c1CN(C)C(=O)C1CCCN1S(N)(=O)=O (configuration not stated) | 7.89
CC1CCC(NCCCN2CCOCC2)CC1 (configuration not stated) | -6.58
N#CC1(C(=O)N2Cc3cc(-c4cc[nH]n4)ccc3C2c2cnco2)CC1 (configuration not stated) | 25.5
c1cnnc(N2CCCC2CNCc2nc(-c3ccoc3)no2)c1 (configuration not stated) | -18.7
CCCN(Cc1ccc(C#N)cc1)Cc1nnsc1Cl | -58.4
Cc1c(Br)cccc1S(=O)(=O)NCc1ccnn1C | 43
CNc1cc(N2CCCC2CNCc2ccco2)ncn1 (configuration not stated) | -10.4
COc1c(C)cnc(CNC(=O)CCc2nc3ccccc3[nH]2)c1C | -5.27
CN1CCOCC2(CCCN(C(=O)c3cn(C)cn3)C2)C1 (configuration not stated) | 8.47
O=C(Cc1ccccc1)N1CCC(c2nnc(-c3ccccn3)o2)CC1 | 2.83
Cc1nc(-c2ccccc2)n(CC(=O)NC(C2CC2)C2CC2)n1 | 11
NCc1cnn(-c2ccccc2C(=O)NCc2ccccc2Cl)c1 | -3.52
COc1cccc(NC(=O)NCc2cnn(C)c2)c1 | -1.59
c1csc(-c2noc(CN3CCc4cncnc4C3)n2)c1 | -9.5
O=C(c1cscn1)N1CCc2ncc(Cn3cncn3)n2CC1 | -68.9
CN1Cc2ccccc2CC2(CCN(c3ncc(F)cn3)CC2)C1=O | 6.59
c1cnc(N2CCCC3(CN(CC4CCOCC4)CCO3)C2)cn1 (configuration not stated) | 0.37
NC(=O)C1CCC(NC(=O)COc2ccc(Cl)c(Cl)c2)CC1 (configuration not stated) | -12.5
CN(C)c1cc(C(=O)N2CCCN(c3cccnn3)CC2)ccn1 | -8.19
COCC(=O)NC[C@H]1OC[C@@H](NC2CCC(F)(F)CC2)[C@@H]1O | -3.32
Cc1cc(-c2cnc(C3CC3)nc2CN(C)C(=O)c2ccccn2)on1 | -45
COC(=O)c1cc(NCC(=O)NC(N)=O)cc(C(F)(F)F)c1 | -1.06
Cc1cccc(C2CCCCCN2C(=O)c2cn(CC(N)=O)nn2)c1 (configuration not stated) | 1.51

SMILES | cytotoxicity at 10 µM [%]
CC(C)C(=O)N1CCCC(Cc2ncccn2)C1 (configuration not stated) | -2.49
O=C(NCCn1cccc1)C(c1cccnc1)N1CCCC1 (configuration not stated) | -54.5
CN(C)CCNC(=O)CNC(=O)N1CCc2c([nH]c3ccc(Cl)cc23)C1 | 7.36
COCCN1CCN(CC(=O)N(C)Cc2ccccc2)CC1C (configuration not stated) | -144
CCc1ccc(C(=O)Nc2cccc(CN3CCCC3C(N)=O)c2)cc1 (configuration not stated) | -0.268
Cc1noc(C)c1CCc1nc(C2CCOC2)no1 (configuration not stated) | -4
CCn1ccnc1CN1CCOC(CNc2cccnn2)C1 (configuration not stated) | 0.762
Cc1cc(CN2CCN(C(=O)NCc3ccoc3)CC2)no1 | -22.5
CC(c1ccco1)N(C(=O)Cn1nc2n(c1=O)CCCCC2)C1CC1 (configuration not stated) | -6.17
Cc1nc2n(n1)CC(NCc1ccnc(-c3ccccc3)n1)CC2 (configuration not stated) | -0.898
CCn1c(N)nc2cc(C(=O)NCc3cccc(C)c3C)cnc21 | 19.7
CCOC(=O)N1CCN(C(=O)c2sc(-c3ccncc3)nc2C)CC1 | -3.3
O=C(c1cc(-c2ccc(O)cc2)n[nH]1)N1CCCC1c1cccnc1 (configuration not stated) | -4.09
O=C(CCCn1cncn1)N1CCCC1c1noc(C2CC2)n1 (configuration not stated) | -31.5
Cc1ccccc1-n1cc(-c2ccnc(NC(CO)C(C)C)n2)cn1 (configuration not stated) | 7.12
Cn1cc(C2CN(C(=O)Cc3coc(-c4ccccc4)n3)CCO2)cn1 (configuration not stated) | -12.4
CC(=O)N(Cc1ncc(C(C)C)o1)C1CCN(CCn2cncn2)C1 (configuration not stated) | -11.3
CCc1ncc2c(n1)CN(CC(=O)Nc1nnc(C)s1)CC2 | 2.94
CC(C)n1cnnc1CNC(=O)c1cnn(-c2ccccc2)c1 | 11.9
Cc1ccc2c(c1)C1(CC2)CCN(CC(=O)O)CC1 | 0.806
OCC1CCCN1c1cc(NCCc2c[nH]c3ccccc23)ncn1 (configuration not stated) | -7.06
Cc1nn(C)c(C)c1C(=O)N1CCN(C(=O)CCC2CCCCC2)CC1 | -5.47
CC(=O)N1CCCC2(CN(Cc3ccc(C)s3)CCO2)C1 (configuration not stated) | 0.102

SMILES | cytotoxicity at 10 µM [%]
CC1CC2(CCN(C(=O)c3c[nH]cn3)CC2)c2ccccc21 (configuration not stated) | 2.44
CCc1cn[nH]c1C1CCCN(C(=O)c2noc(C)c2COC)C1 (configuration not stated) | -1.67
N#Cc1ccc(CNC(=O)NC2CCN(c3ncccn3)CC2)cc1 | 11.3
CC(Cn1cccn1)NCc1nc(-c2ccco2)no1 (configuration not stated) | -2.66
Cn1cc(-c2nnn3c2COC(CNCc2ccccn2)C3)cn1 (configuration not stated) | 0.298
CCc1cc(NC2CCN(Cc3ccccc3F)CC2)n2nccc2n1 | -6
Cc1ccc(CN2CCCC3(COCCN(Cc4c[nH]nn4)C3)C2)o1 (configuration not stated) | -5.47
CNC(=O)NC(=O)CN(CC(C)O)c1ccccc1 (configuration not stated) | 10.9
c1cncc(CN2CCc3ncnc(C4CCOC4)c3CC2)c1 (configuration not stated) | 5.02
CCS(=O)(=O)N1CCN(CC2CC2)c2ncccc2C1 | 7.97
Cc1cc(Br)oc1C(=O)N1CCN(CC(N)=O)CC1 | 0.658
Cc1ccc(C)c(CS(=O)(=O)CC(=O)NC(C)c2ccc(F)cc2F)c1 (configuration not stated) | 9.71
COc1ccc2c3c1CN(C(C)=O)CC3=CC(C)(C)CO2 | 10.1
CC(C)c1ncc(C(=O)N2CCOCC2CC(=O)c2ccco2)s1 (configuration not stated) | 5.08
CCN(Cc1nonc1C)C(=O)c1ccc(Br)o1 | 0.621
CCc1nnc2n1CCN(C(=O)c1ccc3c(c1)nnn3C)C2 | -4.68
CCCn1nc(-c2nc(COc3ccccc3)no2)ccc1=O | -2.74
Cc1cn2c(n1)CCC(NC(=O)c1cncnc1C)C2 (configuration not stated) | -3.56
c1cnnc(NCC2CN(Cc3ccon3)CCO2)c1 (configuration not stated) | -32.2
CN(C)c1cc(C(F)(F)F)nc(N2CCCC2c2ccccn2)n1 (configuration not stated) | 5.36
